In ChEMBL document CHEMBL1138750, “Design, synthesis, and biological evaluation of 1,2,3,7-tetrahydro-6h-purin-6-one and 3,7-dihydro-1h-purine-2,6-dione derivatives as corticotropin-releasing factor(1) receptor antagonists” (J Med Chem, 2004) one finds IC50 data, which are given here for 26 compounds.

Assay [1] concerns the target T1, Corticotropin-releasing factor receptor 1 (Rattus norvegicus, UniProt P35353).
T1 sequence (P35353 whole entry): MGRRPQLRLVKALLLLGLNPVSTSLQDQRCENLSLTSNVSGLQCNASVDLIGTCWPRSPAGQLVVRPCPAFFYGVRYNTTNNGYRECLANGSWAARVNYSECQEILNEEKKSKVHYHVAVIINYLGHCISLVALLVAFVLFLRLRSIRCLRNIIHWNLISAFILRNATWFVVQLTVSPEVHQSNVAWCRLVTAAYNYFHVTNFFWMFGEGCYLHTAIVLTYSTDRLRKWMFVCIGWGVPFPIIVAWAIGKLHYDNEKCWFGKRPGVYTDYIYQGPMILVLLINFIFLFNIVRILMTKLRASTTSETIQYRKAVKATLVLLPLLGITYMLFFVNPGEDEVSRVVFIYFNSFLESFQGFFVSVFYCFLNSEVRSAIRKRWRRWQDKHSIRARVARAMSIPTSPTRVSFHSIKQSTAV
In words: Inhibition of [125I]- Ovine CRF binding to rat frontal cortex corticotropin releasing factor 1 receptor. It is filed as tissue-based. In outline: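 Frozen rat frontal cortex homogenate (25 μg/well) in 50 mM HEPES pH 7.0 with 10 mM MgCl₂, 2 mM EGTA, protease inhibitors, 0.005% Triton X-100, bacitracin and 0.1% ovalbumin. Bound ligand collected by filtration on PEI-treated filters and gamma counted. Nonspecific binding defined with 1 μM DMP696.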

Assay [2] in a line: Inhibition of CRF-stimulated cAMP production in human Y-79 retinoblastoma cells. Conditions: Y79. The format is functional, cell-based. In short, it runs like this: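 Human Y-79 retinoblastoma cells, 20 000/well in HBSS with 2 mM CaCl₂, 5 mM MgCl₂, 20 mM HEPES and 1 mM IBMX. Antagonist (typically 0.01–10 000 nM) preincubated 30 min at 37 °C, then 1 nM CRF added for 30 min at 37 °C. cAMP read by HTRF against a cAMP standard curve. Percent inhibition of CRF-induced cAMP determined in triplicate; basal cAMP without CRF also measured.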
Background: Cyclic AMP is a second messenger, typically raised through Gs and lowered through Gi signalling.

The structures appear in SMILES notation.

For `CCCC(CCC)n1c(CC)nc2c1C(=O)N(C)C(C)N2c1ccc(Cl)cc1Cl` (stereo not drawn), the IC50 (commonly the concentration that inhibits the measured activity by half) in assay [1] was 383 nM.

For the compound `CCCC(CCC)n1c(CC)nc2c1C(=O)N(C)CN2c1ccc(Cl)cc1`, the IC50 in assay [1] is 173 nM.

`CCc1nc2c(n1C(CC)C(C)C)C(=O)N(C)CN2c1ccc(Cl)cc1Cl` (stereo not drawn) returned an IC50 in assay [1] of 51 nM.

In turn, `CCc1nc2c(n1C(CC)C1CC1)C(=O)N(C)CN2c1ccc(OC)cc1Cl` (stereo not drawn) had an IC50 in assay [1] of 113 nM.

In assay [1], `CCc1nc2c(n1Cc1ccccc1C)C(=O)N(C)CN2c1ccc(Cl)cc1Cl` gave an IC50 of 458 nM.

In the case of `CCc1nc2c(n1C(C)C1CCC1)C(=O)N(C)CN2c1ccc(Cl)cc1Cl` (stereo not drawn), the IC50 in assay [1] worked out at 26 nM.

For `CCc1nc2c(n1C(CC)C1CC1)C(=O)N(C)CN2c1ccc(Cl)cc1Cl` (stereo not drawn), the IC50 in assay [1] was 14 nM.

Consider `CCCC(CCC)n1c(CC)nc2c1C(=O)N(C)C(CC)N2c1ccc(Cl)cc1Cl` (stereo not drawn), for which, in assay [1], the 50% inhibitory concentration (IC50) stood at 626 nM.

`CCCC(CCC)n1c(CC)nc2c1C(=O)N(C)CN2c1c(C)cc(C)cc1C` returned an IC50 in assay [1] of 22 nM.

In the case of `CCCC(CCC)n1c(CC)nc2c1c(=O)n(C)c(=O)n2-c1ccc(Cl)cc1Cl`, the IC50 in assay [1] was 75 nM.

The compound `CCc1nc2c(n1Cc1ccc(OC)cc1)C(=O)N(C)CN2c1ccc(Cl)cc1Cl` returned an IC50 in assay [1] of 456 nM.

`CCCC(CCC)n1c(CC)nc2c1C(=O)N(C)CN2c1ccc(C(C)C)cc1Cl` showed an IC50 in assay [1] of 50 nM.

As to `CCCC(CCC)n1c(CC)nc2c1C(=O)N(C)CN2c1ccc(Cl)cc1Cl`, the half-inhibitory concentration (IC50) in assay [1] came to 5.4 nM; in assay [2] it was 24.2 nM.

Regarding `CCc1nc2c(n1C(CC)C(C)C)C(=O)N(C)CN2c1ccc(C(C)C)cc1Cl` (stereo not drawn), the IC50 in assay [1] came to 555 nM.

Compound `CCc1nc2c(n1Cc1ccc(-c3ccccc3)cc1)C(=O)N(C)CN2c1ccc(Cl)cc1Cl` returned an IC50 in assay [1] of 324 nM.

`CCCC(CCC)n1c(CC)nc2c1C(=O)N(C)CN2c1ccc(OC)cc1Cl`: the IC50 in assay [1] was found to be 27 nM.

In the case of `CCc1nc2c(n1Cc1ccccc1C)C(=O)N(C)CN2c1ccc(OC)cc1Cl`, in assay [1], the IC50 is 875 nM.

In turn, `CCCC(C1CC1)n1c(CC)nc2c1C(=O)N(C)CN2c1ccc(Cl)cc1Cl` (stereo not drawn) displayed an IC50 in assay [1] of 10 nM.

`CCc1nc2c(n1C(C)C1CC1)C(=O)N(C)CN2c1ccc(Cl)cc1Cl` (stereo not drawn) showed an IC50 in assay [1] of 55 nM.

In assay [1], `CCc1nc2c(n1C(CC)CC)C(=O)N(C)CN2c1ccc(Cl)cc1Cl` came in with an IC50 of 112 nM.

Regarding `CCCC(COC)n1c(CC)nc2c1C(=O)N(C)CN2c1ccc(Cl)cc1Cl` (stereo not drawn), the IC50 in assay [1] turned out to be 43 nM.

Turning to `CCCC(C)n1c(CC)nc2c1C(=O)N(C)CN2c1ccc(Cl)cc1Cl` (stereo not drawn), the half-inhibitory concentration (IC50) in assay [1] turned out to be 52 nM.

Regarding `CCCCC(CC)n1c(CC)nc2c1C(=O)N(C)CN2c1ccc(Cl)cc1Cl` (stereo not drawn), the IC50 in assay [1] amounted to 18 nM.

`CCc1nc2c(n1COCc1ccccc1)C(=O)N(C)CN2c1ccc(Cl)cc1Cl` returned an IC50 in assay [1] of 860 nM.

On to `CCc1nc2c(n1C(C1CC1)C1CC1)C(=O)N(C)CN2c1ccc(Cl)cc1Cl`, for which the IC50 in assay [1] worked out at 6 nM; in assay [2], 14.4 nM.

For the compound `CCCC(CCC)n1cnc2c1C(=O)N(C)CN2c1ccc(Cl)cc1Cl`, the IC50 in assay [1] is 898 nM.
